Measured values: ChEMBL document CHEMBL3244382, “Structural requirements for antileukemic activity among the naturally occurring and semisynthetic maytansinoids” (J Med Chem, 1978)
In brackets after ≈: the same amount, converted by molar mass. Activity calls are given as the source filed them.

Assays:
Mus musculus [1] = experiment: Toxicity in PS mouse allografted with mouse P388 cells assessed as change in body weight at 3.1 ug/kg relative to control; format: organism-based; conditions: in vivo, 0.0031 mg/kg
In short: (§1)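 P388 (PS) leukemia in mice, 6 mice per dose group. Weight change is the difference in grams between treated and control animals. Survivors are recorded on toxicity day, normally 4 days after the first injection.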

Mus musculus [2] = experiment: Toxicity in PS mouse allografted with mouse P388 cells assessed as change in body weight at 1.6 ug/kg relative to control; format: organism-based; conditions: in vivo, 0.0016 mg/kg; in short: as §1
Mus musculus [3] = experiment: Toxicity in PS mouse allografted with mouse P388 cells assessed as change in body weight at 0.8 ug/kg relative to control; format: organism-based; conditions: in vivo, 0.0008 mg/kg
In short: (§2)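 PS (P388 leukemia) mice, six per dose group. Toxicity read as the difference in grams between the weights of treated and control animals.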

Mus musculus [4] = experiment: Toxicity in PS mouse allografted with mouse P388 cells assessed as change in body weight at 0.4 ug/kg relative to control; format: organism-based; conditions: in vivo, 0.0004 mg/kg; in short: as §2
Mus musculus [5] = experiment: Toxicity in PS mouse allografted with mouse P388 cells assessed as change in body weight at 0.2 ug/kg relative to control; format: organism-based; conditions: in vivo, 0.0002 mg/kg; in short: as §2
Mus musculus [6] = experiment: Toxicity in PS mouse allografted with mouse P388 cells assessed as survival at 50 ug/kg after 4 days; format: organism-based; conditions: in vivo, 0.05 mg/kg, 96 h
In short: (§3)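 PS (P388) leukemic mice, six started per dose group. Toxicity scored as survivors on the toxicity day over the number of mice started. The toxicity day is normally 4 days after the first injection.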

Mus musculus [7] = experiment: Toxicity in PS mouse allografted with mouse P388 cells assessed as survival at 25 ug/kg after 4 days; format: organism-based; conditions: in vivo, 0.025 mg/kg, 96 h; in short: as §3
Mus musculus [8] = experiment: Toxicity in PS mouse allografted with mouse P388 cells assessed as survival at 12.5 ug/kg after 4 days; format: organism-based; conditions: in vivo, 0.0125 mg/kg, 96 h; in short: as §3
Mus musculus [9] = experiment: Toxicity in PS mouse allografted with mouse P388 cells assessed as survival at 6.2 ug/kg after 4 days; format: organism-based; conditions: in vivo, 0.0062 mg/kg, 96 h; in short: as §3
Mus musculus [10] = experiment: Toxicity in PS mouse allografted with mouse P388 cells assessed as survival at 3.1 ug/kg after 4 days; format: organism-based; conditions: in vivo, 0.0031 mg/kg, 96 h; in short: as §3
Mus musculus [11] = experiment: Toxicity in PS mouse allografted with mouse P388 cells assessed as survival at 1.6 ug/kg after 4 days; format: organism-based; conditions: in vivo, 0.0016 mg/kg, 96 h; in short: as §3
Mus musculus [12] = experiment: Toxicity in PS mouse allografted with mouse P388 cells assessed as survival at 0.8 ug/kg after 4 days; format: organism-based; conditions: in vivo, 0.0008 mg/kg, 96 h; in short: as §3
Mus musculus [13] = experiment: Toxicity in PS mouse allografted with mouse P388 cells assessed as survival at 0.4 ug/kg after 4 days; format: organism-based; conditions: in vivo, 0.0004 mg/kg, 96 h; in short: as §3
Mus musculus [14] = experiment: Toxicity in PS mouse allografted with mouse P388 cells assessed as survival at 0.2 ug/kg after 4 days; format: organism-based; conditions: in vivo, 0.0002 mg/kg, 96 h; in short: as §3
Mus musculus [15] = experiment: Toxicity in PS mouse allografted with mouse P388 cells assessed as survival at 0.1 ug/kg after 4 days; format: organism-based; conditions: in vivo, 0.0001 mg/kg, 96 h; in short: as §3
Mus musculus [16] = experiment: Toxicity in PS mouse allografted with mouse P388 cells assessed as change in body weight at 50 ug/kg relative to control; format: organism-based; conditions: in vivo, 0.05 mg/kg; in short: as §1
Mus musculus [17] = experiment: Toxicity in PS mouse allografted with mouse P388 cells assessed as change in body weight at 25 ug/kg relative to control; format: organism-based; conditions: in vivo, 0.025 mg/kg; in short: as §1
Mus musculus [18] = experiment: Toxicity in PS mouse allografted with mouse P388 cells assessed as change in body weight at 12.5 ug/kg relative to control; format: organism-based; conditions: in vivo, 0.0125 mg/kg; in short: as §1
Mus musculus [19] = experiment: Toxicity in PS mouse allografted with mouse P388 cells assessed as change in body weight at 6.2 ug/kg relative to control; format: organism-based; conditions: in vivo, 0.0062 mg/kg; in short: as §1
Mus musculus [20] = experiment: Toxicity in PS mouse allografted with mouse P388 cells assessed as change in body weight at 0.1 ug/kg relative to control; format: organism-based; conditions: in vivo, 0.0001 mg/kg; in short: as §2
P388 [21] = experiment: Antitumor activity against mouse P388 cells allografted in PS mouse assessed as median survival time at 50 ug/kg relative to control; format: functional
In short: (§4)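 P388 leukemia (PS) in mice, six mice started per dose group. Read-out is T/C: median survival time of the treated group divided by that of the untreated control group, expressed as a percent. The NIH protocol counts a compound as active when T/C > 125%.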

P388 [22] = experiment: Antitumor activity against mouse P388 cells allografted in PS mouse assessed as median survival time at 25 ug/kg relative to control; format: functional; in short: as §4
P388 [23] = experiment: Antitumor activity against mouse P388 cells allografted in PS mouse assessed as median survival time at 12.5 ug/kg relative to control; format: functional; in short: as §4
P388 [24] = experiment: Antitumor activity against mouse P388 cells allografted in PS mouse assessed as median survival time at 6.2 ug/kg relative to control; format: functional; in short: as §4
P388 [25] = experiment: Antitumor activity against mouse P388 cells allografted in PS mouse assessed as median survival time at 3.1 ug/kg relative to control; format: functional; in short: as §4
P388 [26] = experiment: Antitumor activity against mouse P388 cells allografted in PS mouse assessed as median survival time at 1.6 ug/kg relative to control; format: functional; in short: as §4
P388 [27] = experiment: Antitumor activity against mouse P388 cells allografted in PS mouse assessed as median survival time at 0.8 ug/kg relative to control; format: functional; in short: as §4
P388 [28] = experiment: Antitumor activity against mouse P388 cells allografted in PS mouse assessed as median survival time at 0.4 ug/kg relative to control; format: functional; in short: as §4
P388 [29] = experiment: Antitumor activity against mouse P388 cells allografted in PS mouse assessed as median survival time at 0.2 ug/kg relative to control; format: functional; in short: as §4
P388 [30] = experiment: Antitumor activity against mouse P388 cells allografted in PS mouse assessed as median survival time at 0.1 ug/kg relative to control; format: functional; in short: as §4
Tubulin (Homo sapiens) = Tubulin (Homo sapiens) (UniProt P68371+Q9H4B7+P0DPH7+P68366+Q13509+Q71U36+P04350+Q3ZCM7+P07437+P68363+Q9BQE3+Q6PEY2+Q13885+Q9BVA1+Q9BUF5); experiment: Inhibition of brain tubulin polymerization (unknown origin) at 37 degC by spectrophotometry
Paracentrotus lividus = experiment: Antimitotic activity against sea urchin eggs assessed as drug level causing inhibition of mitosis; format: functional; conditions: Egg
Mus musculus [31] = experiment: Toxicity in PS mouse allografted with mouse P388 cells assessed as survival at 100 ug/kg after 4 days; format: organism-based; conditions: in vivo, 0.1 mg/kg, 96 h; in short: as §3
Mus musculus [32] = experiment: Toxicity in PS mouse allografted with mouse P388 cells assessed as change in body weight at 100 ug/kg relative to control; format: organism-based; conditions: in vivo, 0.1 mg/kg; in short: as §1
P388 [33] = experiment: Antitumor activity against mouse P388 cells allografted in PS mouse assessed as median survival time at 100 ug/kg relative to control; format: functional; in short: as §4
KB = experiment: Cytotoxicity against human KB cells; format: functional; conditions: read-out: ED50 (the source's name)
Mus musculus [34] = experiment: Toxicity in PS mouse allografted with mouse P388 cells assessed as survival at 200 ug/kg after 4 days; format: organism-based; conditions: in vivo, 0.2 mg/kg, 96 h; in short: as §3
Mus musculus [35] = experiment: Toxicity in PS mouse allografted with mouse P388 cells assessed as survival at 400 ug/kg after 4 days; format: organism-based; conditions: in vivo, 0.4 mg/kg, 96 h; in short: as §3
Mus musculus [36] = experiment: Toxicity in PS mouse allografted with mouse P388 cells assessed as change in body weight at 200 ug/kg relative to control; format: organism-based; conditions: in vivo, 0.2 mg/kg; in short: as §1
Mus musculus [37] = experiment: Toxicity in PS mouse allografted with mouse P388 cells assessed as change in body weight at 400 ug/kg relative to control; format: organism-based; conditions: in vivo, 0.4 mg/kg; in short: as §1
P388 [38] = experiment: Antitumor activity against mouse P388 cells allografted in PS mouse assessed as median survival time at 200 ug/kg relative to control; format: functional; in short: as §4
P388 [39] = experiment: Antitumor activity against mouse P388 cells allografted in PS mouse assessed as median survival time at 400 ug/kg relative to control; format: functional; in short: as §4

| Structure (SMILES) | Activity (Mus musculus [1]) [g] | Activity (Mus musculus [2]) [g] | Activity (Mus musculus [6]) | Activity (Mus musculus [7]) | Activity (Mus musculus [8]) | Activity (Mus musculus [9]) | Activity (Mus musculus [10]) | Activity (Mus musculus [11]) | Activity (Mus musculus [16]) [g] | Activity (Mus musculus [17]) [g] | Activity (Mus musculus [18]) [g] | Activity (Mus musculus [19]) [g] | T/C (P388 [21]) [%] | T/C (P388 [22]) [%] | T/C (P388 [23]) [%] | T/C (P388 [24]) [%] | T/C (P388 [25]) [%] | T/C (P388 [26]) [%] | inhibition (Tubulin (Homo sapiens)) | Activity (Paracentrotus lividus) | other results |
| --- | --- | --- | --- | --- | --- | --- | --- | --- | --- | --- | --- | --- | --- | --- | --- | --- | --- | --- | --- | --- | --- |
| COc1cc2cc(c1Cl)N(C)C(=O)C[C@H](OC(=O)[C@H](C)N(C)C(=O)CC(C)C)[C@]1(C)O[C@H]1[C@H](C)[C@@H]1C[C@@](O)(NC(=O)O1)[C@H](OC)/C=C/C=C(\C)C2 | 0.2 | -1.3 | Non-toxic | Non-toxic | Non-toxic | Non-toxic | Non-toxic | Non-toxic | -0.5 | -0.4 | 1.3 | 0.8 | <80 | 116 | 187 | 154 | 158 | 154 | Active | 1 ×10⁻⁸ mol/L | Activity (Mus musculus [3]): 0.7 g; Activity (Mus musculus [4]): -1.1 g; Activity (Mus musculus [5]): -0.6 g; Activity (Mus musculus [12]): Non-toxic; Activity (Mus musculus [13]): Non-toxic; Activity (Mus musculus [14]): Non-toxic; Activity (Mus musculus [15]): Non-toxic; Activity (Mus musculus [20]): 1.4 g; T/C (P388 [27]): 133%; T/C (P388 [28]): 125%; T/C (P388 [29]): 125%; T/C (P388 [30]): 120% |
| COc1cc2cc(c1Cl)NC(=O)/C=C/[C@]1(C)O[C@H]1[C@H](C)[C@@H]1C[C@@](O)(NC(=O)O1)[C@H](OC)/C=C/C=C(\C)C2 | -0.2 | 0 | Non-toxic | Non-toxic | Non-toxic | Non-toxic | Non-toxic | Non-toxic | -0.3 | -0.5 | -0.5 | 0.4 | 110 | 110 | 110 | 115 | 115 | 100 | Active | 1 µM | Activity (Mus musculus [3]): -0.1 g; Activity (Mus musculus [4]): 0.1 g; Activity (Mus musculus [5]): 1 g; Activity (Mus musculus [31]): Non-toxic; Activity (Mus musculus [12]): Non-toxic; Activity (Mus musculus [13]): Non-toxic; Activity (Mus musculus [14]): Non-toxic; Activity (Mus musculus [32]): 1.2 g; T/C (P388 [33]): 95%; T/C (P388 [27]): 90%; T/C (P388 [28]): 100%; T/C (P388 [29]): 100%; EC50 (KB): 0.019 µg/mL (≈ 0.0356 µM) |
| CCO[C@]12C[C@H](OC(=O)N1)[C@@H](C)[C@@H]1O[C@@]1(C)[C@@H](OC(=O)[C@H](C)N(C)C(C)=O)CC(=O)N(C)c1cc(cc(OC)c1Cl)C/C(C)=C/C=C/[C@H]2OC | -0.7 | -0.1 | Non-toxic | Non-toxic | Non-toxic | Non-toxic | Non-toxic | Non-toxic | -0.8 | -0.3 | -0.3 | -1.3 | 98 | 116 | 101 | 99 | 99 | 99 | Active | 1 ×10⁻⁷ mol/L | Activity (Mus musculus [31]): Non-toxic; Activity (Mus musculus [34]): Non-toxic; Activity (Mus musculus [35]): Non-toxic; Activity (Mus musculus [32]): -2 g; Activity (Mus musculus [36]): 0.3 g; Activity (Mus musculus [37]): -0.6 g; T/C (P388 [33]): 105%; T/C (P388 [38]): 98%; T/C (P388 [39]): 100%; EC50 (KB): 0.011 µg/mL (≈ 0.0153 µM) |
